# Results gathered from unrelated publications.
# Compare with care: the assays were run in different laboratories.
# ADRB2: Beta-2 adrenergic receptor (ADRB2, Homo sapiens, UniProt P07550)
Compound,target,observed,action,technique,notes,endpoint,result
CCC1(COCc2ccccc2F)CCC(C)(C)O1 (stereo not drawn),ADRB2,calcium signal,agonist,fluorescence,,EC50,17 µM
NCC(O)c1ccc(O)c(O)c1F (stereo not drawn),"Beta-2 adrenergic receptor (ADRB2, Homo sapiens, UniProt P07550, N293A)",ligand displacement,,radioligand,cell membranes,Ki,319 µM
CC(Cc1ccc2c(c1)OCO2)NCC(O)c1ccc(O)c(O)c1 (stereo not drawn),ADRB2,β-arrestin recruitment,agonist,,,EC50,0.00631 µM
CCOc1ccccc1OCCN[C@H](C)Cc1ccc(OC)c(S(N)(=O)=O)c1,ADRB2,ligand displacement,,radioligand,,IC50,2.2 µM
CC(N)Cc1c[nH]c2ccc(OCc3cccs3)cc12 (stereo not drawn),ADRB2,ligand displacement,,radioligand,cell membranes,IC50,9.42 µM
CN1CCC(=C2c3ccccc3CCc3sccc32)CC1,ADRB2,ligand displacement,,radioligand,,IC50,5.8 µM
C[C@H](N)Cn1ncc2ccc3c(c21)CCCO3,ADRB2,cAMP,agonist,,,EC50,> 100 µM
NCC(O)c1cc(O)c(O)cc1F (stereo not drawn),"Beta-2 adrenergic receptor (ADRB2, Homo sapiens, UniProt P07550, N293Q)",ligand displacement,,radioligand,cell membranes,Ki,3330 µM
COc1ccc(OC)c(C(O)C(C)N)c1 (stereo not drawn),ADRB2,ligand displacement,,radioligand,cell membranes,IC50,12.3 µM
